Compound activity deposited in PubChem by Johns Hopkins Ion Channel Center.
Shown are actives, neighbours in structure and some others; about 3.5% of the full set was active somewhere.
MrgX1 PAM – allosterically activates human MrgX1 receptor signaling; Q96LB2; actives 0.63% (n = 310,000); B-score at 10 µM; MrgX1-HEK293, Fluo-4 calcium flux, FDSS; hits give high values; AID 588675;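 active = plate-corrected calcium response at least 3 library SD above typical, normal starting fluorescence, not activating the receptor alone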;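 also: compound read alongside a low EC10 to EC30 dose of BAM8-22 agonist; peak minus trough fluorescence over baseline measured at the second addition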
Target sequence (Q96LB2 whole entry, looked up): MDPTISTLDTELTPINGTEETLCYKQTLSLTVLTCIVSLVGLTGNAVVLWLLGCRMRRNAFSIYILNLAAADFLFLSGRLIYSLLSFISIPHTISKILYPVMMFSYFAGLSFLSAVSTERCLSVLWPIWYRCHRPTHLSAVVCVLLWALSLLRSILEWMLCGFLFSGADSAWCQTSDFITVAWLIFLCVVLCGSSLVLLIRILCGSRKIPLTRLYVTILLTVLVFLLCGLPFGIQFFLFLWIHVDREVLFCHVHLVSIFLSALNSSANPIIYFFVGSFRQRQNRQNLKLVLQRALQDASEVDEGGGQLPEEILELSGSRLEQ
RGS4 inh – human RGS4 inhibition; P49798; HEK293 M3R/RGS4 inducible, Fluo-4 calcium flux; hits give high values; triggered by carbachol at its EC20; B-score at 10 µM; actives 0.45% (n = 310,000); AID 463165;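 active = B-score, a plate-corrected calcium signal, over three deviations above library mean, with baseline fluorescence within five deviations of library mean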;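 also: RGS4 expression induced by doxycycline in cells with stable M3 receptor; B-score is computed from the integrated fluorescence ratio over baseline after carbachol; higher B-score means a larger calcium signal and so more RGS4 inhibition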
Target sequence (P49798 whole entry, looked up): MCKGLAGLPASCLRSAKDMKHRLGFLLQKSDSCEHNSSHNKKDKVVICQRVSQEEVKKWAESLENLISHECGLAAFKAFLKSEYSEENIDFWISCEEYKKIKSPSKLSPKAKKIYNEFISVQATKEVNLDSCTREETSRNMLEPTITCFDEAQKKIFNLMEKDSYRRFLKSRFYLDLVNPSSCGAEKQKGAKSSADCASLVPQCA
MrgX1 antagonist – antagonists of human MrgX1 receptor; Q96LB2; MRGX1-HEK293 calcium flux, Fluo-4, BAM8-22 antagonism; hits give low values; B-score at 10 µM; actives 1.3% (n = 310,000);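 active = calcium-response B-score plate-corrected more than 3 library SD below zero, starting fluorescence within 5 deviations, no agonist response on first addition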;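 also: peak minus trough fluorescence over baseline after final BAM8-22 challenge near maximal dose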
RGS4 act – RGS4 potentiation or activation. AID 463111. actives 0.92% (n = 310,000). B-score at 10 µM. HEK293 M3R/inducible RGS4, carbachol calcium flux Fluo4; hits give low values;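 active = B-score of the integrated calcium signal more than 4 SD below the library mean, with starting fluorescence not abnormally high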;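 also: negative B-score means reduced calcium response which marks RGS4 activation or potentiation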
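test system = M3R-expressing HEK293 line, RGS4 induced by doxycycline | probe or stimulus = carbachol at ECmax as muscarinic agonist stimulus | timing = dye loading 30 min 37 °C, buffer rest 30 min RT | signal = calcium dye Fluo4 fluorescence | evaluation = B score from integrated fluorescence ratio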
MrgX1 agonist – agonists of human MrgX1 receptor. Q96LB2. MrgX1-HEK293 cells, Fluo-4 calcium fluorescence, agonist mode; hits give high values. B-score at 10 µM. actives 0.44% (n = 310,000). AID 588627;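 active = calcium response B-score plate-corrected fluorescence ratio at least 3 library SD, with starting fluorescence B-score inside 5 SD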
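System – MrgX1-expressing HEK293 cells · Incubation – cells plated overnight, dye loaded 0.5 h 37 °C, 0.5 h room temperature · Technique – kinetic Fluo-4 NW fluorescence of intracellular calcium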
MrgX1 antag conf – human MrgX1 receptor antagonism, re-confirmation screen; remaining BAM8-22 calcium response % of control (hits give low values), % at 10 µM; MrgX1-HEK293, BAM8-22 calcium flux, Fluo-4; hits give low values; AID 602420; shares compounds with MrgX1 antagonist; actives 19% (n = 2,300);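 active = remaining agonist calcium response no higher than 100% minus 3 SD of agonist-only control wells, with starting fluorescence near control levels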;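 also: agonist BAM8-22 given at a near maximal EC90 to ECmax level; peak minus minimum fluorescence divided by baseline after agonist addition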
HEK293 Ca flux – MrgX1 antagonist counter-screen hit in parental HEK293 cells | actives 2% (n = 4,000) | AID 624111 | fluorescence ratio F(max-min)/F0 at 10 µM | shares compounds with MrgX1 antagonist | Fluo-4 calcium fluorescence, FDSS;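 active = duplicate-averaged calcium fluorescence ratio at least three times the standard deviation of buffer wells, a nonspecific response in parental cells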
HEK293 Ca counter – MrgX1 allosteric activator counter-screen hit in parental HEK293 cells; fluorescence ratio F(max-min)/F0 at 10 µM; parental HEK293 calcium flux, Fluo-4 fluorescence ratio; hits give high values; AID 624114; actives 0.4% (n = 4,000); shares compounds with MrgX1 antagonist;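 active = calcium fluorescence ratio, averaged over duplicates, at least 3 SD of the buffer-well ratio, meaning a nonspecific response in receptor-free cells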;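 also: untransfected parental HEK293 lacking MrgX1 used as counterscreen for MrgX1 allosteric activators; fluorescence change taken during the second addition on a kinetic imager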
HEK293 Ca cntr2 – activity in parental HEK293 cells lacking MrgX1 receptor; shares compounds with MrgX1 antagonist; Fluo-4 calcium fluorescence (FDSS); hits give high values; fluorescence ratio F(max-min)/F0 at 10 µM; actives 8.7% (n = 4,000);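 active = calcium fluorescence ratio at least three times the spread of buffer wells, meaning a non-specific response in parental cells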
Hits are given with their value; i = inactive; nt = not tested or not shown.

SMILES	MrgX1 PAM	RGS4 inh	MrgX1 antagonist	RGS4 act	MrgX1 agonist	MrgX1 antag conf	HEK293 Ca flux	HEK293 Ca counter	HEK293 Ca cntr2
Cn1c(CNC(=O)CNS(=O)(=O)c2ccc(Cl)cc2)cc(=O)n(C)c1=O	i	i	i	i	i	nt	nt	nt	nt
CCc1ccc2nc(SCC(=O)Nc3nnc(C)s3)c(C)cc2c1	i	i	-6.2	i	i	83%	i	i	i
COc1ccc(C(=O)N2CCC(n3nccc3NC(=O)C3CCOC3)CC2)cc1 (centres undefined)	i	i	i	i	i	nt	nt	nt	nt
CCCCN(C(=O)c1cccc(S(=O)(=O)N2CCN(C)CC2)c1)c1c(N)n(CCC)c(=O)[nH]c1=O	i	i	-14.9	i	i	i	i	i	i
COc1ccc(N2CC(C(=O)Nc3cccc(S(=O)(=O)N4CCCC4)c3)CC2=O)c(OC)c1 (centres undefined)	i	i	-9	i	i	i	i	i	i
O=C(O)c1ccc(NC(=O)C2(c3ccccc3)CCCC2)cc1	i	i	i	i	i	nt	nt	nt	nt
COc1ccc(NC(=O)CSc2nnc3c4c(nc(-c5ccccc5)n23)CC(C)(C)OC4)cc1	i	i	-7.24	i	i	i	i	i	i
COc1ccc(C)cc1-n1nnnc1SCC(=O)Nc1cccnc1Cl	i	i	-5.9	i	i	i	i	i	i
CCOc1ncccc1C(=O)Nc1nnc(C)s1	i	i	-4.8	i	i	i	i	i	i
CCN(CC(=O)Nc1c(F)cccc1F)C(=O)c1cc2ccccc2oc1=O	i	i	i	i	i	nt	nt	nt	nt
CCn1c2ccccc2c2cc(NC(=O)COC(=O)c3ccc(O)cc3)ccc21	i	i	-7.7	i	i	i	i	i	i
O=C(COc1ccc(Cl)cc1)NNC(=O)CSc1nncs1	i	i	i	i	i	nt	nt	nt	nt
Cc1ccc(Cl)cc1N1CCN(C(=O)CN(C2CCCCC2)S(C)(=O)=O)CC1	i	i	-12	i	i	i	i	i	i
COC(=O)C1(CC2CC(c3ccc(Cl)cc3)=NO2)CCN(C(=O)OC(C)(C)C)CC1 (centres undefined)	i	i	i	i	i	nt	nt	nt	nt
Nc1nnnn1/N=C/c1ccccc1OCc1ccc(Cl)cc1Cl	i	i	-4.8	i	i	i	i	i	i
O=C(NCCS(=O)(=O)NC1CCCC1)c1ccc(F)cc1	i	i	-4.91	i	i	i	i	i	i
Cc1ccc(-n2nnc3c(=O)oc4ccccc4c32)cc1	i	i	i	i	i	nt	nt	nt	nt
CC1(C)CC(NC(=O)c2cc(Cl)ccc2Cl)CC(C)(C)N1	i	i	i	i	i	nt	nt	nt	nt
O=C(c1ccccc1)N1CCN(c2ncnc3sc4c(c23)CCC4)CC1	i	i	-5.1	i	i	i	i	i	i
CCOc1ccc(Oc2ccc(Cl)cc2NC(=O)C2=COCCO2)cc1	i	i	i	i	i	nt	nt	nt	nt
COc1ccc(C2N(c3ccc(F)cc3)C(=O)C3CCCN32)cc1 (centres undefined)	i	i	-6.3	i	i	i	i	i	i
N=C1S/C(=C\c2ccc(-c3cccc(Cl)c3)o2)C(=O)N1c1nccs1	i	i	i	i	i	nt	nt	nt	nt
CCCn1c(SCC(=O)OCC)nc(C(F)(F)F)cc1=O	i	i	i	i	i	nt	nt	nt	nt
CC(C)c1ccc(OCC(=O)NC(C)c2ccccc2)cc1 (centres undefined)	i	i	i	i	i	nt	nt	nt	nt
CN(c1ccccc1)S(=O)(=O)c1ccc2c(c1)oc(=O)n2C	i	i	i	i	i	nt	nt	nt	nt
SMILES	MrgX1 PAM	RGS4 inh	MrgX1 antagonist	RGS4 act	MrgX1 agonist	MrgX1 antag conf	HEK293 Ca flux	HEK293 Ca counter	HEK293 Ca cntr2
CCOC(=O)C1=C(C)N=c2s/c(=C/c3ccc(OCC(=O)O)c(OC)c3)c(=O)n2C1c1ccc(Cl)cc1 (centres undefined)	i	i	i	i	i	nt	nt	nt	nt
COc1ccc(C(=O)NC(C)c2ccc(-n3ccnc3)cc2)c(OC)c1 (centres undefined)	i	i	-10	i	i	i	i	i	i
N#CCSc1nnc(C2CCCCC2)n1Cc1ccccc1	i	i	-7.1	i	i	i	i	i	i
CN(C)CCCNc1ncnc2scc(-c3ccccc3)c12	i	i	i	i	i	nt	nt	nt	nt
O=C(Nc1ccc(S(=O)(=O)Nc2ncccn2)cc1)c1ccc2ncsc2c1	i	i	-5.04	i	i	72.6%	i	i	i
CCCC(=O)Nc1ccccc1N1CCN(C(=O)C(C)C)CC1	i	i	-5.16	i	i	i	i	i	i
CC(C)(C)NC(=O)C1CCN(C(=O)c2ccco2)CC1	i	i	i	i	i	nt	nt	nt	nt
CCOC(=O)c1sc(NC(=S)NC(=O)c2cccc(Cl)c2)c(C(=O)OCC)c1C	i	i	-4.9	i	i	i	i	i	i
CC(C)CCn1cnc2c([nH]c3cccc(Cl)c32)c1=O	i	i	-5.8	i	i	i	i	i	i
O=C1Nc2ccccc2/C1=C/c1cccnc1	i	i	i	i	i	nt	nt	nt	nt
Oc1ccc(N2CCN(C(c3ccncc3)c3nnnn3C3CCCC3)CC2)cc1 (centres undefined)	i	i	-8.1	i	i	i	i	i	i
COc1cccc(NC(=O)C2CCCN2C(=O)Nc2ccccc2)c1 (centres undefined)	i	i	i	i	i	nt	nt	nt	nt
COC(OC)c1ccnc(-c2ccc(OC(=O)c3ccccc3)cc2)n1	i	i	-9.2	i	i	i	i	i	i
COc1ccc(CNC(=O)C2CCCN2S(=O)(=O)c2ccc(Cl)cc2)cc1 (centres undefined)	i	i	-5.5	i	i	84%	i	i	i
CCN(CC)S(=O)(=O)c1ccc(OC(C)C)nc1	i	i	-5.9	i	i	i	i	i	i
CCNc1nc(NCC)n2c(SCC(=O)Nc3ccc(OC(F)F)cc3)nnc2n1	nt	i	nt	i	nt	nt	nt	nt	nt
CCCNC(=O)N1CCC(C(=O)c2cccc(F)c2)CC1	i	i	-4.86	i	i	i	i	i	i
O=S(=O)(c1ccc(C(F)(F)F)cc1)N1CCN(CCc2ccccc2)CC1	i	i	i	i	i	nt	nt	nt	nt
CCc1noc(C)c1C(=O)N1CCCC1	i	i	-4.7	i	i	78%	i	i	i
COc1ccc(-c2nc3ccccc3c(=O)n2CCOc2c(C)cccc2C)cc1	i	i	-4.6	i	i	i	0.2	i	i
O=C1CCN(C(=O)CSc2ccc(Cl)cc2)N1	i	i	i	i	i	nt	nt	nt	nt
